Test results from article PMC3182445 (The Journal of General Physiology, 2011).
Read-outs that look alike come from different tables or passages of the source.

Key:
[1] = Free calcium concentration in bath medium by calcium ion selective electrode; assay type: physicochemical; details: agonist concentrations above 100 µM; Mg^2+-free buffer, Ca^2+ fixed at 950 µM
How it was run: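 Free Ca2+ read with a Ca2+-selective electrode. Mg2+-free buffer: 147 mM NaCl, 3 mM KCl, 10 mM glucose, 10 mM HEPES, pH 7.35, with 0.95 mM Ca2+. ATP or BzATP at 0, 1, 3.2, 10, 32, 100 and 320 µM, diluted from 10 mM aqueous stocks. Millivolt readings converted using a semilogarithmic standard curve. Means of three experiments.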

rat P2X7R = molecular target: T1, rat P2X7R (Rattus norvegicus, UniProt Q64663); assay type: cell-based
T1 sequence (Q64663 1-595): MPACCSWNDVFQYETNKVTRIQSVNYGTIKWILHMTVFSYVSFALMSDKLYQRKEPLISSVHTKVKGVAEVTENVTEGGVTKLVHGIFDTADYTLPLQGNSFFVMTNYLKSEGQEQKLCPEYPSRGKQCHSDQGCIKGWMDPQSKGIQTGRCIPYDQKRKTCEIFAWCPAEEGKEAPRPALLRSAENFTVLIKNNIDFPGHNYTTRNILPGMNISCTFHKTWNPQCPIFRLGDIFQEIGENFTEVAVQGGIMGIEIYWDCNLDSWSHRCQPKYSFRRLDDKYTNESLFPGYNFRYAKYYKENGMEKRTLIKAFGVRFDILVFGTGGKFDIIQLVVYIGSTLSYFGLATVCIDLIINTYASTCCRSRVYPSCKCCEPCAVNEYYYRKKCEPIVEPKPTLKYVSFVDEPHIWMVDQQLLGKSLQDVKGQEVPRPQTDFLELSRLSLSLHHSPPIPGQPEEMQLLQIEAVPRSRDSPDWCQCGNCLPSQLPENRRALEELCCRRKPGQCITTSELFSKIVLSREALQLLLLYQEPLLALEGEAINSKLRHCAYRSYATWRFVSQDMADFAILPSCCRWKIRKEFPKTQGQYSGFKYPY

rP2X7R-H130A mutant = assay type: cell-based, rat; details: 100 µM BzATP; 10 mM Ca^2+ vs Ca^2+-deficient medium
How it was run: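 Rat P2X7R-H130A mutant transfected into HEK293 cells (2 µg DNA, Lipofectamine 2000, serum-free Opti-MEM 4.5 h, then 24–48 h), replated 2–10 h, EGFP-positive cells chosen. Whole-cell patch clamp at room temperature, −60 mV hold. Pipette: 145 mM NaCl, 10 mM EGTA, 10 mM HEPES, pH 7.35. Bath: Krebs-Ringer-like, 1 mM MgCl2, pH 7.35. 100 µM BzATP given in Ca2+-deficient or 10 mM Ca2+ medium. Four experiments, mean ± SEM.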

With 2’(3′)-O-4-benzoylbenzoyl)ATP [BzATP] the “free Ca^2+ concentration in presence of BzATP relative to ATP (higher)” value [1] was 2–3%.

With `Clc1cccc(-c2nnnn2Cc2cccnc2)c1Cl` [A438079] the “time for effect on receptor deactivation” value (rat P2X7R; 100 µM A438079 applied during washout of 100 µM BzATP, Ca^2+-containing and Ca^2+-deficient medium) was roughly 0.8 s, the “potency relative to ATP” value (rat P2X7R; higher potency than ATP at rat receptor) was ~3,000 fold and the “potency relative to BzATP” value (rat P2X7R; higher potency than BzATP at rat receptor) was 200 fold. The “current generated when applied alone” value (rat P2X7R; no agonist, unpublished data) was “did not generate any current”, the IC50 (rat P2X7R; read-out: IC50, inhibition of current, cells stimulated with 32 µM BzATP) was roughly 300 nM and the IC50 (rat P2X7R; read-out: IC50, reduction of peak amplitude of current, applied together with 3.2 mM ATP, estimated) was roughly 1000 nM.

With `[Ca+2]` [Ca^2+, calcium] the “rightward shift in agonist (ATP, BzATP) dose-response” value (rat P2X7R; naive receptors, 2-mM Ca^2+-containing vs Ca^2+-deficient medium, 1 mM Mg^2+) was roughly 0.5 log units and the “decrease in the peak amplitude of current” value (rP2X7R-H130A mutant) was 15 fold.
